# Test results taken from ChEMBL document CHEMBL1131215, “Anhydrolide macrolides. 1. Synthesis and antibacterial activity of 2,3-anhydro-6-O-methyl 11,12-carbamate erythromycin A analogues” (1998).
# How the values were obtained:
# Format in all cases: functional
# [1] = system: Staphylococcus aureus; assay: In vitro antibacterial activity against 6538P strain of Staphylococcus aureus
# Method in brief: (§1)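 MIC determined by standard agar dilution; values in μg/mL.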
# [2] = system: Staphylococcus aureus; assay: In vitro antibacterial activity against A5177 strain of Staphylococcus aureus; method in brief: as §1
# [3] = system: Streptococcus pneumoniae; assay: In vitro antibacterial activity against 5649 strain of Streptococcus pneumoniae; method in brief: as §1
# [4] = system: Streptococcus pneumoniae; assay: In vitro antibacterial activity against ATCC 6303 strain of Streptococcus pneumoniae; method in brief: as §1
# [5] = system: Streptococcus pyogenes; assay: In vitro antibacterial activity against PIU 2548 strain of Streptococcus pyogenes; method in brief: as §1
# [6] = system: Haemophilus influenzae; assay: In vitro antibacterial activity against DILL strain of Haemophilus influenzae.; method in brief: as §1
# [7] = system: Streptococcus pyogenes; assay: In vitro antibacterial activity against 930 strain of Streptococcus pyogenes; method in brief: as §1
# [8] = In vitro antibacterial activity against A-5278 strain of Staphylococcus aureus; method in brief: as §1
# [9] = system: Streptococcus pneumoniae; assay: In vitro antibacterial activity against 5979 strain of Streptococcus pneumoniae; method in brief: as §1
# [10] = Streptococcus pneumoniae, ATCC 6303
Structure (SMILES),MIC ([1]; Staphylococcus aureus) [mg/L],MIC ([2]; Staphylococcus aureus) [mg/L],MIC ([3]; Streptococcus pneumoniae) [mg/L],"MIC [4, 10] [mg/L]",MIC ([5]; Streptococcus pyogenes) [mg/L],MIC [6] [mg/L],MIC ([7]; Streptococcus pyogenes) [mg/L],MIC ([8]; Staphylococcus aureus) [mg/L],MIC [1] [mg/L],MIC [5] [mg/L],MIC [2] [mg/L],MIC [9] [mg/L],MIC [7] [mg/L],MIC [3] [mg/L],MIC [4] [mg/L],MIC [8] [mg/L]
CC[C@H]1OC(=O)/C(C)=C/[C@H](C)[C@@H](O[C@@H]2O[C@H](C)C[C@H](N(C)C)[C@H]2O)[C@@](C)(OC)C[C@@H](C)C(=O)[C@H](C)[C@H]2N(C(C)C)C(=O)O[C@]12C,12.5,12.5,2,2,1.56,–,–,–,–,–,–,–,–,–,–,–
CC[C@H]1OC(=O)/C(C)=C/[C@H](C)[C@@H](O[C@@H]2O[C@H](C)C[C@H](N(C)C)[C@H]2O)[C@@](C)(OC)C[C@@H](C)C(=O)/C(C)=C/[C@]1(C)OC(=O)OC,25,25,–,–,25,–,50,–,–,–,–,–,–,–,–,–
CC[C@H]1OC(=O)/C(C)=C/[C@H](C)[C@@H](O[C@@H]2O[C@H](C)C[C@H](N(C)C)[C@H]2O)[C@@](C)(OC)C[C@@H](C)C(=O)/C(C)=C/[C@]1(C)OC(=O)NCCCOc1ccc2ccccc2c1,6.2,3.1,–,–,6.2,–,25,50,–,–,–,–,–,–,–,–
CC[C@H]1OC(=O)/C(C)=C/[C@H](C)[C@@H](O[C@@H]2O[C@H](C)C[C@H](N(C)C)[C@H]2O)[C@@](C)(OC)C[C@@H](C)C(=O)[C@H](C)[C@H]2NC(=O)O[C@@]21C (stereo in doubt; 7),–,–,–,–,–,–,–,–,25,6.2,–,–,–,–,–,–
CC[C@H]1OC(=O)/C(C)=C/[C@H](C)[C@@H](O[C@@H]2O[C@H](C)C[C@H](N(C)C)[C@H]2O)[C@@](C)(OC)C[C@@H](C)C(=O)[C@H](C)[C@H]2N(CCc3ccc(Oc4ccccc4)cc3)C(=O)O[C@]12C (stereo in doubt; 14),–,–,–,–,1.56,–,6.2,25,3.1,–,3.1,8,–,2,1,–
CC[C@H]1OC(=O)[C@H](C)[C@@H](O[C@H]2C[C@@](C)(OC)[C@@H](O)[C@H](C)O2)[C@H](C)[C@@H](O[C@@H]2O[C@H](C)C[C@H](N(C)C)[C@H]2O)[C@](C)(O)C[C@@H](C)C(=O)[C@H](C)[C@@H](O)[C@]1(C)O [ERYTHROMYCIN],0.2,3.1,8,–,3.1,4,–,–,–,–,–,–,–,–,0.06,–

# Next, values leading:
MIC ([1]; Staphylococcus aureus) [mg/L],MIC ([2]; Staphylococcus aureus) [mg/L],MIC ([3]; Streptococcus pneumoniae) [mg/L],"MIC [4, 10] [mg/L]",MIC ([5]; Streptococcus pyogenes) [mg/L],MIC [6] [mg/L],MIC ([7]; Streptococcus pyogenes) [mg/L],MIC ([8]; Staphylococcus aureus) [mg/L],MIC [1] [mg/L],MIC [5] [mg/L],MIC [2] [mg/L],MIC [9] [mg/L],MIC [7] [mg/L],MIC [3] [mg/L],MIC [4] [mg/L],MIC [8] [mg/L],Structure (SMILES)
0.39,0.39,1,0.03,0.2,16,–,–,–,–,–,–,–,–,–,–,CC[C@H]1OC(=O)/C(C)=C/[C@H](C)[C@@H](O[C@@H]2O[C@H](C)C[C@H](N(C)C)[C@H]2O)[C@@](C)(OC)C[C@@H](C)C(=O)[C@H](C)[C@H]2N(CCCOc3ccncc3)C(=O)O[C@]12C
0.78,0.78,0.5,0.125,0.39,16,–,–,–,–,–,–,–,–,–,–,CC[C@H]1OC(=O)/C(C)=C/[C@H](C)[C@@H](O[C@@H]2O[C@H](C)C[C@H](N(C)C)[C@H]2O)[C@@](C)(OC)C[C@@H](C)C(=O)[C@H](C)[C@H]2N(CCc3ccc(O)cc3)C(=O)O[C@]12C
3.1,3.1,2,0.5,0.39,64,–,–,–,–,–,–,–,–,–,–,C=COCCCN1C(=O)O[C@]2(C)[C@@H](CC)OC(=O)/C(C)=C/[C@H](C)[C@@H](O[C@@H]3O[C@H](C)C[C@H](N(C)C)[C@H]3O)[C@@](C)(OC)C[C@@H](C)C(=O)[C@H](C)[C@@H]12
0.39,0.39,–,–,0.39,32,12.5,50,–,–,–,–,–,–,–,–,CC[C@H]1OC(=O)/C(C)=C/[C@H](C)[C@@H](O[C@@H]2O[C@H](C)C[C@H](N(C)C)[C@H]2O)[C@@](C)(OC)C[C@@H](C)C(=O)[C@H](C)[C@H]2N(CCCCc3ccccc3)C(=O)O[C@]12C
–,–,2,1,–,–,–,50,3.1,0.78,3.1,64,25,–,–,–,CC[C@H]1OC(=O)/C(C)=C/[C@H](C)[C@@H](O[C@@H]2O[C@H](C)C[C@H](N(C)C)[C@H]2O)[C@@](C)(OC)C[C@@H](C)C(=O)[C@H](C)[C@H]2N(CCCc3ccccc3)C(=O)O[C@]12C (stereo in doubt; 10)
–,–,–,–,–,–,25,–,25,6.2,25,–,–,–,–,–,CC[C@H]1OC(=O)/C(C)=C/[C@H](C)[C@@H](O[C@@H]2O[C@H](C)C[C@H](N(C)C)[C@H]2O)[C@@](C)(OC)C[C@@H](C)C(=O)[C@H](C)[C@H]2N(CCCc3ccccc3)C(=O)O[C@]12C (stereo in doubt; 11)
–,–,–,–,–,–,–,–,25,3.1,25,–,6.2,8,4,12.5,CC[C@H]1OC(=O)/C(C)=C/[C@H](C)[C@@H](O[C@@H]2O[C@H](C)C[C@H](N(C)C)[C@H]2O)[C@@](C)(OC)C[C@@H](C)C(=O)[C@H](C)[C@H]2N(CCc3ccc(Oc4ccccc4)cc3)C(=O)O[C@]12C (stereo in doubt; 15)
